According to ChEMBL document CHEMBL1926569, “Novel (E)-1-(4-methyl-2-(alkylamino)thiazol-5-yl)-3-arylprop-2-en-1-ones as potent antimicrobial agents” (2011):

Tests used:
Staphylococcus aureus [1] = test: Antibacterial activity against Staphylococcus aureus ATCC 6538 after 24 hrs by microdilution method; assay type: functional; conditions: ATCC 6538, 24 h
Outline: (§1)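 Broth microdilution in 96-well plates. Bacterial suspensions were adjusted in sterile saline to 1.0 × 10⁵ CFU/ml, prepared daily and kept at 4 °C. Compound was added to LB broth with 1.0 × 10⁴ CFU per well and shaken at 160 rpm for 24 h at […] (so in the source). MIC is the lowest concentration with no visible growth under a binocular microscope. OD655 was also read. Duplicate, repeated three times.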

Bacillus cereus [2] = test: Antibacterial activity against clinical isolate of Bacillus cereus after 24 hrs by microdilution method; assay type: functional; outline: as §1
Micrococcus flavus [3] = test: Antibacterial activity against Micrococcus flavus ATCC 10240 after 24 hrs by microdilution method; assay type: functional; conditions: ATCC 10240, 24 h; outline: as §1
Listeria monocytogenes [4] = test: Antibacterial activity against Listeria monocytogenes NCTC 7973 after 24 hrs by microdilution method; assay type: functional; conditions: NCTC 7973, 24 h; outline: as §1
Pseudomonas aeruginosa [5] = test: Antibacterial activity against Pseudomonas aeruginosa ATCC 27853 after 24 hrs by microdilution method; assay type: functional; conditions: ATCC 27853, 24 h; outline: as §1
Salmonella typhimurium [6] = test: Antibacterial activity against Salmonella Typhimurium ATCC 13311 after 24 hrs by microdilution method; assay type: functional, Salmonella enterica subsp. enterica serovar Typhimurium; conditions: Salmonella enterica, ATCC 13311, 24 h; outline: as §1
Escherichia coli [7] = test: Antibacterial activity against Escherichia coli ATCC 35210 after 24 hrs by microdilution method; assay type: functional; conditions: ATCC 35210, 24 h; outline: as §1
Enterococcus faecalis [8] = test: Antibacterial activity against Enterococcus faecalis isolated from human after 24 hrs by microdilution method; assay type: functional; outline: as §1
Staphylococcus aureus [9] = test: Antibacterial activity against Staphylococcus aureus ATCC 6538 incubated for 24 hrs followed by serial sub-cultivation for 24 hrs by microdilution method; assay type: functional; conditions: ATCC 6538, 24 h
Outline: (§2)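 MBC: after the 24 h LB broth microdilution (1.0 × 10⁴ CFU per well, 160 rpm), wells were serially sub-cultured into fresh broth plates and incubated a further 24 h. MBC is the lowest concentration with no visible growth, taken as 99.5% killing of the original inoculum. Duplicate, repeated three times.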

Bacillus cereus [10] = test: Antibacterial activity against clinical isolate of Bacillus cereus incubated for 24 hrs followed by serial sub-cultivation for 24 hrs by microdilution; assay type: functional; outline: as §2
Micrococcus flavus [11] = test: Antibacterial activity against Micrococcus flavus ATCC 10240 incubated for 24 hrs followed by serial sub-cultivation for 24 hrs by microdilution; assay type: functional; conditions: ATCC 10240, 24 h; outline: as §2
Listeria monocytogenes [12] = test: Antibacterial activity against Listeria monocytogenes NCTC 7973 incubated for 24 hrs followed by serial sub-cultivation for 24 hrs by microdilution; assay type: functional; conditions: NCTC 7973, 24 h; outline: as §2
Pseudomonas aeruginosa [13] = test: Antibacterial activity against Pseudomonas aeruginosa ATCC 27853 incubated for 24 hrs followed by serial sub-cultivation for 24 hrs by microdilution; assay type: functional; conditions: ATCC 27853, 24 h; outline: as §2
Salmonella typhimurium [14] = test: Antibacterial activity against Salmonella Typhimurium ATCC 13311 incubated for 24 hrs followed by serial sub-cultivation for 24 hrs by microdilution; assay type: functional, Salmonella enterica subsp. enterica serovar Typhimurium; conditions: Salmonella enterica, ATCC 13311, 24 h; outline: as §2
Escherichia coli [15] = test: Antibacterial activity against Escherichia coli ATCC 35210 incubated for 24 hrs followed by serial sub-cultivation for 24 hrs by microdilution; assay type: functional; conditions: ATCC 35210, 24 h; outline: as §2
Enterococcus faecalis [16] = test: Antibacterial activity against Enterococcus faecalis isolated from human incubated for 24 hrs followed by serial sub-cultivation for 24 hrs by microdilution; assay type: functional; outline: as §2
Aspergillus ochraceus [17] = test: Antifungal activity against Aspergillus ochraceus ATCC 12066 after 72 hrs by serial dilution technique; assay type: functional; conditions: ATCC 12066, 72 h
Outline: (§3)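 Modified microdilution in 96-well plates. Fungi were kept on malt agar at 4 °C. Spores were washed off in sterile 0.85% saline with 0.1% Tween 80. Compounds were dissolved at 1 mg/ml in 5% DMSO with 0.1% Tween 80 and added to malt broth with inoculum. Plates were shaken at 160 rpm for 72 h at 28 °C. Duplicate, repeated three times.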

Aspergillus niger [18] = test: Antifungal activity against Aspergillus niger ATCC 6275 after 72 hrs by serial dilution technique; assay type: functional; conditions: ATCC 6275, 72 h; outline: as §3
Aspergillus flavus [19] = test: Antifungal activity against Aspergillus flavus ATCC 9643 after 72 hrs by serial dilution technique; assay type: functional; conditions: ATCC 9643, 72 h; outline: as §3
Talaromyces funiculosus [20] = test: Antifungal activity against Penicillium funiculosum ATCC 36839 after 72 hrs by serial dilution technique; assay type: functional; conditions: ATCC 36839, 72 h; outline: as §3
Penicillium ochrochloron [21] = test: Antifungal activity against Penicillium ochrochloron ATCC 9112 after 72 hrs by serial dilution technique; assay type: functional; conditions: ATCC 9112, 72 h; outline: as §3
Trichoderma viride [22] = test: Antifungal activity against Trichoderma viride IAM 5061 after 72 hrs by serial dilution technique; assay type: functional; conditions: IAM 5061, 72 h; outline: as §3
Candida albicans [23] = test: Antifungal activity against Candida albicans isolated from human after 72 hrs by serial dilution technique; assay type: functional; outline: as §3
Aspergillus ochraceus [24] = test: Antifungal activity against Aspergillus ochraceus ATCC 12066 incubated for 72 hrs followed by serial sub-cultivation for 72 hrs by serial dilution technique; assay type: functional; conditions: ATCC 12066, 72 h
Outline: (§4)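 MFC: material from 72 h malt broth microdilution wells was serially sub-cultured into fresh broth plates and incubated a further 72 h at 28 °C. Fungicidal concentration is taken from growth after sub-culture. Duplicate, repeated three times.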

Aspergillus fumigatus [25] = test: Antifungal activity against Aspergillus fumigatus isolated from human incubated for 72 hrs followed by serial sub-cultivation for 72 hrs by serial dilution technique; assay type: functional; outline: as §4
Aspergillus niger [26] = test: Antifungal activity against Aspergillus niger ATCC 6275 incubated for 72 hrs followed by serial sub-cultivation for 72 hrs by serial dilution technique; assay type: functional; conditions: ATCC 6275, 72 h; outline: as §4
Aspergillus flavus [27] = test: Antifungal activity against Aspergillus flavus ATCC 9643 incubated for 72 hrs followed by serial sub-cultivation for 72 hrs by serial dilution technique; assay type: functional; conditions: ATCC 9643, 72 h; outline: as §4
Talaromyces funiculosus [28] = test: Antifungal activity against Penicillium funiculosum ATCC 36839 incubated for 72 hrs followed by serial sub-cultivation for 72 hrs by serial dilution technique; assay type: functional; conditions: ATCC 36839, 72 h; outline: as §4
Penicillium ochrochloron [29] = test: Antifungal activity against Penicillium ochrochloron ATCC 9112 incubated for 72 hrs followed by serial sub-cultivation for 72 hrs by serial dilution technique; assay type: functional; conditions: ATCC 9112, 72 h; outline: as §4
Trichoderma viride [30] = test: Antifungal activity against Trichoderma viride IAM 5061 incubated for 72 hrs followed by serial sub-cultivation for 72 hrs by serial dilution technique; assay type: functional; conditions: IAM 5061, 72 h; outline: as §4
Candida albicans [31] = test: Antifungal activity against Candida albicans isolated from human incubated for 72 hrs followed by serial sub-cultivation for 72 hrs by serial dilution technique; assay type: functional; outline: as §4
Pseudomonas aeruginosa [32] = test: Ratio of ampicillin MIC to compound MIC for Pseudomonas aeruginosa ATCC 27853; assay type: functional
Aspergillus ochraceus [33] = test: Ratio of bifonazole to compound for Aspergillus ochraceus ATCC 12066; assay type: functional
Aspergillus niger [34] = test: Ratio of bifonazole to compound for Aspergillus niger ATCC 6275; assay type: functional
Talaromyces funiculosus [35] = test: Ratio of bifonazole to compound for Penicillium funiculosum ATCC 36839; assay type: functional
Penicillium ochrochloron [36] = test: Ratio of bifonazole to compound for Penicillium ochrochloron ATCC 9112; assay type: functional
Trichoderma viride [37] = test: Ratio of bifonazole to compound for Trichoderma viride IAM 5061; assay type: functional
Candida albicans [38] = test: Ratio of bifonazole to compound for Candida albicans isolated from human; assay type: functional
Aspergillus ochraceus [39] = test: Ratio of ketoconazole to compound for Aspergillus ochraceus ATCC 12066; assay type: functional
Aspergillus fumigatus [40] = test: Ratio of ketoconazole to compound for Aspergillus fumigatus isolated from human; assay type: functional
Penicillium ochrochloron [41] = test: Ratio of ketoconazole to compound for Penicillium ochrochloron ATCC 9112; assay type: functional
Candida albicans [42] = test: Ratio of ketoconazole to compound for Candida albicans isolated from human; assay type: functional
Aspergillus ochraceus [43] = test: Antifungal activity against Aspergillus ochraceus after 72 hrs by serial dilution technique

CNc1nc(C)c(C(=O)/C=C/c2cccc(F)c2)s1
18.1 µM: MIC (Micrococcus flavus [3])
51.3 µM: MIC (Candida albicans [23])
72.5 µM: MIC (Staphylococcus aureus [1]) | MIC (Bacillus cereus [2]) | MIC (Salmonella typhimurium [6]) | MBC (Micrococcus flavus [11]) | MBC (Pseudomonas aeruginosa [13]) | MBC (Escherichia coli [15]) | MBC (Enterococcus faecalis [16]) | MFC (Aspergillus ochraceus [24]) | MFC (Aspergillus fumigatus [25]) | MFC (Aspergillus niger [26]) | MFC (Talaromyces funiculosus [28]) | MFC (Penicillium ochrochloron [29]) | MFC (Trichoderma viride [30]) | MFC (Candida albicans [31])
36.2 µM: MIC (Aspergillus ochraceus [17]) | MIC (Aspergillus flavus [19]) | MIC (Talaromyces funiculosus [20]) | MIC (Penicillium ochrochloron [21]) | MIC (Trichoderma viride [22]) | MIC (Aspergillus ochraceus [43])
54.3 µM: MIC (Pseudomonas aeruginosa [5]) | MIC (Escherichia coli [7]) | MIC (Enterococcus faecalis [8]) | MIC (Aspergillus niger [18])
90.6 µM: MIC (Listeria monocytogenes [4]) | MBC (Staphylococcus aureus [9]) | MBC (Bacillus cereus [10]) | MBC (Listeria monocytogenes [12]) | MBC (Salmonella typhimurium [14]) | MFC (Aspergillus flavus [27])
10: Ratio (Pseudomonas aeruginosa [32]) | Ratio (Aspergillus ochraceus [33]) | Ratio (Aspergillus niger [34]) | Ratio (Talaromyces funiculosus [35]) | Ratio (Penicillium ochrochloron [36]) | Ratio (Trichoderma viride [37]) | Ratio (Candida albicans [38]) | Ratio (Aspergillus ochraceus [39]) | Ratio (Aspergillus fumigatus [40]) | Ratio (Penicillium ochrochloron [41]) | Ratio (Candida albicans [42])
